Test results from ChEMBL document CHEMBL1629527, “In vitro antifungal activities of bis(alkylpyridinium)alkane compounds against pathogenic yeasts and molds” (Antimicrob Agents Chemother, 2010).

Columns and labels:
[1] = system: Lichtheimia corymbifera; experiment: Antifungal activity against Absidia corymbifera 04-200170 after 24 to 72 hrs by broth microdilution method; type: functional
In short: (§1)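 Broth microdilution MIC per CLSI M27-A3 (yeasts) or M38-A2 (molds). RPMI 1640 with L-glutamine, without bicarbonate, buffered to pH 7.0 with 0.165 M MOPS. Final test range for the compounds was 0.175–87.5 μM. Incubation at 35°C with visual reading at 24–72 h. MIC was the lowest concentration giving 100% inhibition versus the growth control (azoles 50% or 100%, by organism). Each isolate was run in duplicate in two independent experiments.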

[2] = system: Pichia kudriavzevii; experiment: Antifungal activity against Candida krusei 04-202328 after 48 to 72 hrs; type: functional
In short: (§2)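 CLSI M27-A3 broth microdilution for yeasts in RPMI 1640 with L-glutamine and no bicarbonate, buffered with 0.165 M MOPS to pH 7.0. Compounds were dissolved in water and tested at 0.175–87.5 μM final, 35°C. MIC was read visually at 24–72 h as 100% inhibition versus growth control. For MFC, 30 μl from clear wells went onto SDA at 35°C for 48–72 h, reading the lowest concentration without colonies. Duplicates, two independent runs.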

[3] = system: Cryptococcus gattii species complex; experiment: Antifungal activity against Cryptococcus gattii 05-200122 after 24 to 72 hrs by broth microdilution method; type: functional, Cryptococcus bacillisporus; in short: as §1
[4] = system: Rhizopus arrhizus; experiment: Antifungal activity against Rhizopus oryzae 05-203111 after 24 to 72 hrs by broth microdilution method; type: functional
In short: (§3)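 Mold isolates subcultured on potato dextrose agar, then tested by CLSI M38-A2 broth microdilution in RPMI 1640 (L-glutamine, no bicarbonate) buffered to pH 7.0 with 0.165 M MOPS. Compounds were dissolved in water and tested at a final 0.175–87.5 μM. Plates were incubated at 35°C. MIC was read visually as the lowest concentration giving 100% inhibition versus the growth control. Each isolate was run in duplicate in two independent experiments.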

[5] = system: Candida albicans; experiment: Antifungal activity against Candida albicans ATCC 10231 after 24 to 72 hrs by broth microdilution method; type: functional; in short: as §1
[6] = system: Cryptococcus neoformans; experiment: Antifungal activity against Cryptococcus neoformans 05-202523 after 24 to 72 hrs by broth microdilution method; type: functional; in short: as §1
[7] = system: Cryptococcus neoformans; experiment: Antifungal activity against Cryptococcus neoformans 05-202523 after 48 to 72 hrs; type: functional
In short: (§4)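 MFC: after the MIC read, 30-μl aliquots from each well without visible growth were plated onto Sabouraud dextrose agar and incubated at 35°C. Reading was at 48–72 h for yeasts and up to 7 days for molds. MFC was the lowest concentration with no colonies.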

[8] = system: Aspergillus flavus; experiment: Antifungal activity against Aspergillus flavus ATCC 204304 after 24 to 72 hrs by broth microdilution method; type: functional; in short: as §1
[9] = system: Rhizopus arrhizus; experiment: Antifungal activity against Rhizopus oryzae 05-203111 after 48 to 72 hrs; type: functional
In short: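 After the broth microdilution MIC read, suspension from every well without visible growth was plated onto Sabouraud dextrose agar and incubated at 35°C, up to 7 days for molds. MFC was taken as the lowest drug concentration with no colonies.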

[10] = system: Candida parapsilosis; experiment: Antifungal activity against Candida parapsilosis 04-202398 after 24 to 72 hrs by broth microdilution method; type: functional; conditions: Lodderomyces parapsilosis; in short: as §1
[11] = system: Nakaseomyces glabratus; experiment: Antifungal activity against Candida glabrata 04-202345 after 24 to 72 hrs by broth microdilution method; type: functional; in short: as §1
[12] = system: Candida tropicalis; experiment: Antifungal activity against Candida tropicalis 04-202361 after 24 to 72 hrs by broth microdilution method; type: functional; in short: as §1
[13] = system: Aspergillus terreus; experiment: Antifungal activity against Aspergillus terreus 05-202844 after 24 to 72 hrs by broth microdilution method; type: functional; in short: as §1
[14] = system: Aspergillus fumigatus; experiment: Antifungal activity against Aspergillus fumigatus 05-203114 after 24 to 72 hrs by broth microdilution method; type: functional; in short: as §1
[15] = system: Lomentospora prolificans; experiment: Antifungal activity against Scedosporium prolificans 05-203060 after 24 to 72 hrs by broth microdilution method; type: functional; in short: as §3
[16] = system: Aspergillus terreus; experiment: Antifungal activity against Aspergillus terreus 05-202844 after 48 to 72 hrs; type: functional; in short: as §4
[17] = system: Pichia kudriavzevii; experiment: Antifungal activity against Candida krusei […] after 48 to 72 hrs; type: functional; in short: as §4
[18] = system: Scedosporium apiospermum; experiment: Antifungal activity against Scedosporium apiospermum 05-203100 after 24 to 72 hrs by broth microdilution method; type: functional; in short: as §3
[19] = system: Candida albicans; experiment: Antifungal activity against Candida albicans ATCC 90028 after 24 to 72 hrs by broth microdilution method; type: functional; in short: as §1
[20] = system: Candida parapsilosis; experiment: Antifungal activity against Candida parapsilosis ATCC 22019 after 24 to 72 hrs by broth microdilution method; type: functional; conditions: Lodderomyces parapsilosis; in short: as §1
[21] = system: Candida albicans; experiment: Antifungal activity against Candida albicans ATCC 90028 after 48 to 72 hrs; type: functional; in short: as §4
[22] = system: Aspergillus flavus; experiment: Antifungal activity against Aspergillus flavus 05-203758 after 24 to 72 hrs by broth microdilution method; type: functional; in short: as §1
[23] = system: Nakaseomyces glabratus; experiment: Antifungal activity against Candida glabrata 04-202345 after 48 to 72 hrs; type: functional; in short: as §4
[24] = system: Cryptococcus neoformans; experiment: Antifungal activity against Cryptococcus neoformans ATCC 90112 after 24 to 72 hrs by broth microdilution method; type: functional; in short: as §1
[25] = Antifungal activity against Paecilomyces lilacinus 05-200601 after 24 to 72 hrs by broth microdilution method; type: functional; conditions: Purpureocillium lilacinum; in short: as §3
[26] = system: Pichia kudriavzevii; experiment: Antifungal activity against Candida krusei ATCC 6258 after 24 to 72 hrs by broth microdilution method; type: functional; in short: as §1
[27] = system: Aspergillus fumigatus; experiment: Antifungal activity against Aspergillus fumigatus ATCC 204305 after 24 to 72 hrs by broth microdilution method; type: functional; in short: as §1
[28] = system: Pichia kudriavzevii; experiment: Antifungal activity against Candida krusei 04-202328 after 24 to 72 hrs by broth microdilution method; type: functional; in short: as §1
[29] = Antifungal activity against Exophiala jeanselmei 03-200268 after 24 to 72 hrs by broth microdilution method; type: functional; in short: as §1
[30] = system: Fusarium solani; experiment: Antifungal activity against Fusarium solani 04-203102 after 24 to 72 hrs by broth microdilution method; type: functional; in short: as §3
[31] = system: Candida parapsilosis; experiment: Antifungal activity against Candida parapsilosis ATCC 22019 after 48 to 72 hrs; type: functional; conditions: Lodderomyces parapsilosis; in short: as §4
[32] = system: Cunninghamella bertholletiae; experiment: Antifungal activity against Cunninghamella bertholletiae 99-12187 after 24 to 72 hrs by broth microdilution method; type: functional; in short: as §1
[33] = system: Exophiala spinifera; experiment: Antifungal activity against Exophiala spinifera 03-200803 after 24 to 72 hrs by broth microdilution method; type: functional; in short: as §3
[34] = system: Pichia kudriavzevii; experiment: Antifungal activity against Candida krusei ATCC 9258 after 24 to 72 hrs by broth microdilution method; type: functional; in short: as §1
[35] = system: Candida parapsilosis; experiment: Antifungal activity against Candida parapsilosis 04-202398 after 48 to 72 hrs; type: functional; conditions: Lodderomyces parapsilosis; in short: as §2
[36] = system: Aspergillus fumigatus; experiment: Antifungal activity against Aspergillus fumigatus 05-203114 after 48 to 72 hrs; type: functional
In short: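 CLSI M38-A2 broth microdilution for molds in RPMI 1640 with L-glutamine and no bicarbonate, buffered with 0.165 M MOPS to pH 7.0. Compounds were dissolved in water and tested at 0.175–87.5 μM final, 35°C, up to 7 days. MIC was read visually as 100% inhibition versus growth control. For MFC, clear wells were plated on SDA and the lowest concentration with no colonies taken. Each isolate was run in duplicate, two independent experiments.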

SMILES	MIC [1]	MFC [2]	MIC [3]	MIC [4]	MIC [5]	MIC [6]	MIC [8]	MFC [9]	MIC [10]	MIC [11]	MIC [12]	MIC [13]	MIC [14]	MIC [15]	MIC [18]	MIC [19]	MIC [20]	MIC [22]	MIC [24]	MIC [25]	other results
CC(C)CCc1cc[n+](CCCCCCCCCCCC[n+]2ccc(CCC(C)C)cc2)cc1.[Cl-].[Cl-]	> 47.3 µg/mL	47.3 µg/mL	1.48 µg/mL	5.9 µg/mL	2.96 µg/mL	11.8 µg/mL	> 47.3 µg/mL	23.7 µg/mL	> 47.3 µg/mL	1.48 µg/mL	2.96 µg/mL	2.96 µg/mL	> 47.3 µg/mL	2.96 µg/mL	11.8 µg/mL	2.96 µg/mL	1.48 µg/mL	> 47.3 µg/mL	2.96 µg/mL	> 47.3 µg/mL	MFC [7]: 47.3 µg/mL; MFC [16]: 5.9 µg/mL; MFC [17]: 23.7 µg/mL; MFC [21]: 5.9 µg/mL; MFC [23]: 5.9 µg/mL; MIC [26]: 23.7 µg/mL; MIC [27]: > 47.3 µg/mL; MIC [28]: 23.7 µg/mL; MIC [29]: 2.96 µg/mL; MIC [30]: 47.3 µg/mL; MFC [31]: 2.96 µg/mL; MIC [32]: > 47.3 µg/mL; MIC [33]: 1.48 µg/mL; MIC [34]: 11.8 µg/mL
[Cl-].[Cl-].c1ccc(CCCc2cc[n+](CCCCCCCCCCCC[n+]3ccc(CCCc4ccccc4)cc3)cc2)cc1	> 55.8 µg/mL	27.9 µg/mL	1.74 µg/mL	0.87 µg/mL	1.74 µg/mL	27.9 µg/mL	55.8 µg/mL	1.74 µg/mL	55.8 µg/mL	0.87 µg/mL	0.87 µg/mL	1.74 µg/mL	13.9 µg/mL	> 55.8 µg/mL	> 55.8 µg/mL	1.74 µg/mL	0.87 µg/mL	> 55.8 µg/mL	1.74 µg/mL	> 55.8 µg/mL	MFC [35]: > 55.8 µg/mL; MFC [36]: 55.8 µg/mL; MIC [26]: 13.9 µg/mL; MIC [27]: 27.9 µg/mL; MIC [28]: 13.9 µg/mL; MIC [29]: 1.74 µg/mL; MIC [30]: 27.9 µg/mL; MFC [31]: 1.74 µg/mL; MIC [32]: 27.9 µg/mL; MIC [33]: 1.74 µg/mL
